Test results as given in article PMC13647048 (Zoological Research, 2026).

Tests used:
[1] = test system: CLP-induced septic BALB/c mice; experiment: CLP-induced sepsis in mice; format: in vivo, mouse
In short: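 Male BALB/c mice, eight weeks old, 18–25 g, acclimatized 3 days, then anesthetized with xylazine 8 mg/kg plus ketamine 100 mg/kg. CLP was done under aseptic conditions; sham mice had the same surgery without CLP. Within 1 h post-surgery mice got test compound 5 mg/kg, DXM 10 mg/kg or 0.9% saline i.p. Survival was followed 72 h and clinical scoring done at 24 h. A separate cohort gave blood and organs at 12 h for cytokines.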

[2] = test system: Escherichia coli ATCC 25922; experiment: MIC, two-fold dilution, E. coli; format: cell-based; conditions: meropenem as positive control, E. coli ATCC 25922
[3] = test system: E. coli ATCC 25922; experiment: Time-kill assay; format: cell-based, Escherichia coli; conditions: meropenem 0.015 μmol/L; not completely eradicated within this time; n=3
In short: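 E. coli ATCC 25922 was exposed to test compound at several concentrations and sampled over incubation time. Viable CFU were counted by the spread plate method. Normal saline served as negative control and meropenem as positive control.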

[4] = serum and lung, HR-CATH2 5 mg/kg or DXM 10 mg/kg i.p., 12 h post-surgery

Question: For `C[C@@H]1C[C@H]2[C@@H]3CCC4=CC(=O)C=C[C@]4(C)[C@@]3(F)[C@@H](O)C[C@]2(C)[C@@]1(O)C(=O)CO` [DXM, dexamethasone], which Clinical scores ([1]; 24 h after CLP, DXM 10 mg/kg i.p.) is on record?
Answer: Its Clinical scores is “reduced clinical scores”.

Question: What about the Survival ([1]; 72 h after CLP, DXM 10 mg/kg i.p., n=10 per group) of the same compound?
Answer: Its Survival is “markedly improved survival”.

Question: And the Histopathological tissue injury ([1]; lung, kidney, liver, H&E, HR-CATH2 5 mg/kg or DXM 10 mg/kg i.p. at 1 h after CLP, 12 h post-surgery)?
Answer: Its Histopathological tissue injury is “significantly alleviated tissue injury”.

Question: What about the MPO activity ([1]; lung, HR-CATH2 5 mg/kg or DXM 10 mg/kg i.p., 12 h post-surgery) of the same compound?
Answer: Its MPO activity is “significantly attenuated”.

Question: What about the IL-1β concentration [1, 4] of the same compound?
Answer: Its IL-1β concentration is “significantly attenuated”.

Question: What about the IL-6 concentration [1, 4] of the same compound?
Answer: Its IL-6 concentration is “significantly attenuated”.

Question: What about the MCP-1 concentration [1, 4] of the same compound?
Answer: The MCP-1 concentration was “significantly attenuated”.

Question: And the TNF-α concentration [1, 4]?
Answer: The TNF-α concentration was “significantly attenuated”.

Question: `C[C@@H](O)[C@H]1C(=O)N2C(C(=O)O)=C(S[C@@H]3CN[C@H](C(=O)N(C)C)C3)[C@H](C)[C@H]12` [meropenem] was tested. Which “MIC (positive control)” value [2] did it give?
Answer: The value was 0.015 mol/L.

Question: And the “Time to complete eradication of E. coli” value [3]?
Answer: Its value is greater than 180 min.
